Laboratory results: paper PMC12804367 (ESMO Open, 2025)
Several values for one entry are separate records, joined by “and”; a condition that tells them apart may be missing. Equal entries are not always repeated. Entries after “also recorded” stand apart in the source; their conditions may differ. Where two headings read alike, the source gives them in different places.

What was measured:
[1] = system: patients with advanced or metastatic solid tumors; assay: Safety, tolerability and DLTs; format: in vivo, human; conditions: for Treatment-related AE: decreased appetite / Treatment-related AE: fatigue / Treatment-related AE: hyperglycemia / Treatment-related AE: pruritus / Treatment-related AE: rash: all patients (17)
In short: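 3 + 3 escalation starting at 16 mg/day once daily or 24 mg/day intermittent (4 days on/3 days off) in 21-day cycles. AEs graded by CTCAE v5.0. DLTs were selected lab abnormalities or AEs at least possibly drug-related during cycle 1, assessed in patients with a DLT or ≥80% of planned doses taken.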

advanced solid tumors = conditions: cited from earlier work
[2] = all patients (N = 17), any grade
[3] = all patients (N = 17), grade ≥3
[4] = dose escalation intermittent 24 mg (n = 4)
[5] = dose escalation intermittent 28 mg (n = 3)
[6] = dose escalation intermittent total (n = 7), any grade
[7] = dose escalation intermittent total (n = 7), grade ≥3
[8] = dose escalation o.d. 16 mg (n = 3)
[9] = dose escalation o.d. 20 mg (n = 6)
[10] = dose escalation o.d. total (n = 9), any grade
[11] = dose escalation o.d. total (n = 9), grade ≥3
[12] = two intermittent dosing groups (n = 7)

SMILES: C[C@]1(O)C[C@@](N)(c2ccc(-c3nc4n(c3-c3ccccc3)COc3ccncc3-4)cc2)C1 [TAS-117]
- DLTs ([1]; 16 mg o.d.): no DLTs
- Time to resolution of DLT ([1]; 20 mg o.d., grade 3 neutropenic infection, dose not modified): ≤ 6 days
- DLT event ([1]; 20 mg o.d., one patient): grade 3 neutropenic infection
- DLT event ([1]; 28 mg intermittent dosing, two patients): grade 3 oral mucositis; also recorded: grade 3 stomatitis
- Time to resolution of DLT (stomatitis) ([1]; 28 mg intermittent, TAS-117 paused, per patient): ≤ 6 days and ≤ 7 days
- Grade ≥3 TRAEs ([1]; 16-mg o.d. dose cohort): 33.3%
- TRAEs ([1]; 16-mg o.d. dose cohort): 66.7%
- TRAEs reported ([1]; 16-mg o.d. dose level): rash (grade 3) and hyperglycemia (grade 2)
- Grade ≥3 TRAEs ([1]; 20-mg o.d. dose cohort): 66.7%
- TRAEs ([1]; 20-mg o.d. dose cohort): 100%
- Patients with treatment discontinued due to a TRAE ([1]; 20-mg o.d. dose group): 50.0%
- Patients with grade ≥3 TRAEs ([1]; 20-mg o.d. dose level, out of six): four
- Any-grade TRAEs ([1]; 24-mg intermittent dose group): 50.0%
- Grade ≥3 TRAEs ([1]; 24-mg intermittent dose group): 25.0%
- Any-grade TRAEs ([1]; 28-mg intermittent dose group): 100.0%
- Grade ≥3 TRAEs ([1]; 28-mg intermittent dose group): 66.7%
- Patients with any TRAE ([1]; DRC 16 mg o.d. (n = 1)): 0 n (%)
- Treatment-related AE: decreased appetite ([1]; all grade): 17.6%
- Treatment-related AE: fatigue ([1]; all grade): 35.3%
- Treatment-related AE: hyperglycemia ([1]; all grade): 29.4%
- Treatment-related AE: pruritus ([1]; all grade): 29.4%
- Treatment-related AE: rash ([1]; all grade): 58.8%
- Treatment-related AE: decreased appetite ([1]; grade ≥3): 0%
- Treatment-related AE: fatigue ([1]; grade ≥3): 1%
- Treatment-related AE: hyperglycemia ([1]; grade ≥3): 1%
- Treatment-related AE: pruritus ([1]; grade ≥3): 0%
- Treatment-related AE: rash ([1]; grade ≥3): 17.6%
- Patients with any TRAE [1, 2]: 13 (76.5) n (%)
- TRAE: Decreased appetite [1, 2]: 3 (17.6) n (%)
- TRAE: Diarrhea [1, 2]: 3 (17.6) n (%)
- TRAE: Fatigue [1, 2]: 6 (35.3) n (%)
- TRAE: Hyperglycemia [1, 2]: 5 (29.4) n (%)
- TRAE: Nausea [1, 2]: 2 (11.8) n (%)
- TRAE: Pruritus [1, 2]: 5 (29.4) n (%)
- TRAE: Rash [1, 2]: 10 (58.8) n (%)
- TRAE: Rash maculopapular [1, 2]: 2 (11.8) n (%)
- TRAE: Stomatitis [1, 2]: 3 (17.6) n (%)
- Patients with any TRAE [1, 3]: 8 (47.1) n (%)
- TRAE: Fatigue [1, 3]: 1 (5.9) n (%)
- TRAE: Hyperglycemia [1, 3]: 1 (5.9) n (%)
- TRAE: Rash [1, 3]: 3 (17.6) n (%)
- TRAE: Rash maculopapular [1, 3]: 2 (11.8) n (%)
- TRAE: Stomatitis [1, 3]: 2 (11.8) n (%)
- Tolerability ([1]; at the RP2D, 16 mg o.d.): tolerable, with a manageable safety profile; also recorded: tolerable, with a manageable AE profile
- Patients with any TRAE [1, 4]: 2 (50.0) n (%)
- TRAE: Fatigue [1, 4]: 2 (50.0) n (%)
- TRAE: Hyperglycemia [1, 4]: 1 (25.0) n (%)
- TRAE: Pruritus [1, 4]: 2 (50.0) n (%)
- TRAE: Rash [1, 4]: 2 (50.0) n (%)
- Patients with any TRAE [1, 5]: 3 (100) n (%)
- TRAE: Decreased appetite [1, 5]: 2 (66.7) n (%)
- TRAE: Fatigue [1, 5]: 2 (66.7) n (%)
- TRAE: Hyperglycemia [1, 5]: 2 (66.7) n (%)
- TRAE: Pruritus [1, 5]: 2 (66.7) n (%)
- TRAE: Rash [1, 5]: 2 (66.7) n (%)
- TRAE: Rash maculopapular [1, 5]: 1 (33.3) n (%)
- TRAE: Stomatitis [1, 5]: 3 (100) n (%)
- Patients with any TRAE [1, 6]: 5 (71.4) n (%)
- TRAE: Decreased appetite [1, 6]: 2 (28.6) n (%)
- TRAE: Diarrhea [1, 6]: 1 (14.3) n (%)
- TRAE: Fatigue [1, 6]: 4 (57.1) n (%)
- TRAE: Hyperglycemia [1, 6]: 3 (42.9) n (%)
- TRAE: Nausea [1, 6]: 1 (14.3) n (%)
- TRAE: Pruritus [1, 6]: 4 (57.1) n (%)
- TRAE: Rash [1, 6]: 4 (57.1) n (%)
- TRAE: Rash maculopapular [1, 6]: 1 (14.3) n (%)
- TRAE: Stomatitis [1, 6]: 3 (42.9) n (%)
- Patients with any TRAE [1, 7]: 3 (42.9) n (%)
- TRAE: Hyperglycemia [1, 7]: 1 (14.3) n (%)
- TRAE: Rash [1, 7]: 1 (14.3) n (%)
- TRAE: Rash maculopapular [1, 7]: 1 (14.3) n (%)
- TRAE: Stomatitis [1, 7]: 2 (28.6) n (%)
- Patients with any TRAE [1, 8]: 2 (66.7) n (%)
- TRAE: Hyperglycemia [1, 8]: 1 (33.3) n (%)
- TRAE: Rash [1, 8]: 2 (66.7) n (%)
- Patients with any TRAE [1, 9]: 6 (100) n (%)
- TRAE: Decreased appetite [1, 9]: 1 (16.7) n (%)
- TRAE: Diarrhea [1, 9]: 2 (33.3) n (%)
- TRAE: Fatigue [1, 9]: 2 (33.3) n (%)
- TRAE: Hyperglycemia [1, 9]: 1 (16.7) n (%)
- TRAE: Nausea [1, 9]: 1 (16.7) n (%)
- TRAE: Pruritus [1, 9]: 1 (16.7) n (%)
- TRAE: Rash [1, 9]: 4 (66.7) n (%)
- TRAE: Rash maculopapular [1, 9]: 1 (16.7) n (%)
- Patients with any TRAE [1, 10]: 8 (88.9) n (%)
- TRAE: Decreased appetite [1, 10]: 1 (11.1) n (%)
- TRAE: Diarrhea [1, 10]: 2 (22.2) n (%)
- TRAE: Fatigue [1, 10]: 2 (22.2) n (%)
- TRAE: Hyperglycemia [1, 10]: 2 (22.2) n (%)
- TRAE: Nausea [1, 10]: 1 (11.1) n (%)
- TRAE: Pruritus [1, 10]: 1 (11.1) n (%)
- TRAE: Rash [1, 10]: 6 (66.7) n (%)
- TRAE: Rash maculopapular [1, 10]: 1 (11.1) n (%)
- Patients with any TRAE [1, 11]: 5 (55.6) n (%)
- TRAE: Fatigue [1, 11]: 1 (11.1) n (%)
- TRAE: Rash [1, 11]: 2 (22.2) n (%)
- TRAE: Rash maculopapular [1, 11]: 1 (11.1) n (%)
- Patients who experienced a DLT ([1]; dose-escalation part, assessable patients (n = 16), cycle 1): three
- TEAEs leading to death ([1]; either dosing regimen): No TEAEs leading to death
- Patients with dose interruption due to an AE ([1]; intermittent dosing groups): 57.1%
- Patients with dose reductions due to an AE ([1]; intermittent dosing groups): 42.9%
- Patients with treatment discontinued due to a TRAE ([1]; intermittent dosing groups, grade 3 skin exfoliation at 28 mg): 14.3%
- Patients with treatment-related serious AEs ([1]; o.d. dosing groups, all at 20 mg o.d.): three
- Patients with AEs leading to dose interruptions ([1]; o.d. dosing regimen): 66.7%
- Patients with AEs leading to dose reductions ([1]; o.d. dosing regimen): 0%
- TRAE: Diarrhea ([1]; o.d. dosing regimen (n = 9)): 22.2%
- TRAE: Fatigue ([1]; o.d. dosing regimen (n = 9)): 22.2%
- TRAE: Hyperglycemia ([1]; o.d. dosing regimen (n = 9)): 22.2%
- TRAE: Rash ([1]; o.d. dosing regimen (n = 9)): 66.7%
- Grade ≥3 TRAE: stomatitis [1, 12]: 28.6%
- Grade ≥3 TRAEs [1, 12]: 42.9%
- TRAE: Decreased appetite [1, 12]: 28.6%
- TRAE: Fatigue [1, 12]: 57.1%
- TRAE: Hyperglycemia [1, 12]: 42.9%
- TRAE: Pruritus [1, 12]: 57.1%
- TRAE: Rash [1, 12]: 57.1%
- TRAE: Stomatitis [1, 12]: 42.9%
- Objective responses (advanced solid tumors; PIK3CA-mutant endometrial cancer, 1 out of 16 patients): 6.3%
- Objective responses (advanced solid tumors; ovarian clear cell carcinoma, 3 out of 20 patients): 15%
- Antitumor activity and safety (advanced solid tumors; patients with advanced solid tumors): preliminary antitumor activity and a manageable safety profile
